{"source": "ChEMBL document CHEMBL4689842", "about": "“EUbOPEN Chemogenomics Library wave 1” (2021)", "tested_on": "U2OS", "test": "Multiplex assay against U2OS", "type": "toxicity, cell-based", "conditions": "human", "outline": "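Phenotypes for tubulin, mitochondrial mass and membrane permeability are expressed as per cents of healthy-nucleus cells. Cells were stained live at seeding with Hoechst33342, BioTracker Green Microtubule Cytoskeleton Dye, MitoTracker Red and Annexin V Alexa Fluor 680, then imaged after compound addition on a CQ1 microscope at 37°C and 5% CO2. Machine-learning gating in CellPathfinder separated Hoechst high-intensity objects from normal cells, divided normal cells by nuclear state (healthy, pyknosed, fragmented) and divided pyknosed cells into mitotic or apoptotic.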", "key": {"[1]": {"conditions": "12 h, 1 µM, compound concentration 1 uM, replicate 1"}, "[2]": {"conditions": "12 h, 1 µM, compound concentration 1 uM, replicate 2"}, "[3]": {"conditions": "12 h, 10 µM, compound concentration 10 uM, replicate 1"}, "[4]": {"conditions": "12 h, 10 µM, compound concentration 10 uM, replicate 2"}, "[5]": {"conditions": "24 h, 1 µM, compound concentration 1 uM, replicate 1"}, "[6]": {"conditions": "24 h, 1 µM, compound concentration 1 uM, replicate 2"}, "[7]": {"conditions": "24 h, 10 µM, compound concentration 10 uM, replicate 1"}, "[8]": {"conditions": "24 h, 10 µM, compound concentration 10 uM, replicate 2"}}}
{"smiles": "Cc1c(Nc2ccc(S(=O)(=O)N3CCN(C)CC3)cc2F)nc2ccc(Nc3cnn(C4CC4)c3)cn2c1=O", "values": [{"measurement": "Population Apoptotic (%)", "setting": "[1]", "value": 50, "unit": "%"}, {"measurement": "Population Fragmented Nuclei (%)", "setting": "[1]", "value": 7, "unit": "%"}, {"measurement": "Population Healthy Nuclei (%)", "setting": "[1]", "value": 81, "unit": "%"}, {"measurement": "Population Hoechst High Intensity Objects (%)", "setting": "[1]", "value": 3, "unit": "%"}, {"measurement": "Population Membrane Permeable-Phenotype (%)", "setting": "[1]", "value": 58, "unit": "%"}, {"measurement": "Population Mitochondria Different-Phenotype (%)", "setting": "[1]", "value": 9, "unit": "%"}, {"measurement": "Population Mitotic Cells (%)", "setting": "[1]", "value": 50, "unit": "%"}, {"measurement": "Population Normal (%)", "setting": "[1]", "value": 96, "unit": "%"}, {"measurement": "Population Pyknosed Nuclei (%)", "setting": "[1]", "value": 11, "unit": "%"}, {"measurement": "Population Tubulin-Different-Phenotype (%)", "setting": "[1]", "value": 53, "unit": "%"}, {"measurement": "Total Cell Count", "setting": "[1]", "value": 194}, {"measurement": "Population Apoptotic (%)", "setting": "[2]", "value": 0, "unit": "%"}, {"measurement": "Population Fragmented Nuclei (%)", "setting": "[2]", "value": 3, "unit": "%"}, {"measurement": "Population Healthy Nuclei (%)", "setting": "[2]", "value": 93, "unit": "%"}, {"measurement": "Population Hoechst High Intensity Objects (%)", "setting": "[2]", "value": 6, "unit": "%"}, {"measurement": "Population Membrane Permeable-Phenotype (%)", "setting": "[2]", "value": 40, "unit": "%"}, {"measurement": "Population Mitochondria Different-Phenotype (%)", "setting": "[2]", "value": 18, "unit": "%"}, {"measurement": "Population Mitotic Cells (%)", "setting": "[2]", "value": 100, "unit": "%"}, {"measurement": "Population Normal (%)", "setting": "[2]", "value": 93, "unit": "%"}, {"measurement": "Population Pyknosed Nuclei (%)", "setting": "[2]", "value": 3, "unit": "%"}, {"measurement": "Population Tubulin-Different-Phenotype (%)", "setting": "[2]", "value": 34, "unit": "%"}, {"measurement": "Total Cell Count", "setting": "[2]", "value": 124}, {"measurement": "Population Apoptotic (%)", "setting": "[3]", "value": 27, "unit": "%"}, {"measurement": "Population Fragmented Nuclei (%)", "setting": "[3]", "value": 2, "unit": "%"}, {"measurement": "Population Healthy Nuclei (%)", "setting": "[3]", "value": 91, "unit": "%"}, {"measurement": "Population Hoechst High Intensity Objects (%)", "setting": "[3]", "value": 3, "unit": "%"}, {"measurement": "Population Membrane Permeable-Phenotype (%)", "setting": "[3]", "value": 7, "unit": "%"}, {"measurement": "Population Mitochondria Different-Phenotype (%)", "setting": "[3]", "value": 21, "unit": "%"}, {"measurement": "Population Mitotic Cells (%)", "setting": "[3]", "value": 72, "unit": "%"}, {"measurement": "Population Normal (%)", "setting": "[3]", "value": 96, "unit": "%"}, {"measurement": "Population Pyknosed Nuclei (%)", "setting": "[3]", "value": 5, "unit": "%"}, {"measurement": "Total Cell Count", "setting": "[3]", "value": 459}, {"measurement": "Population Apoptotic (%)", "setting": "[4]", "value": 37, "unit": "%"}, {"measurement": "Population Fragmented Nuclei (%)", "setting": "[4]", "value": 9, "unit": "%"}, {"measurement": "Population Healthy Nuclei (%)", "setting": "[4]", "value": 82, "unit": "%"}, {"measurement": "Population Hoechst High Intensity Objects (%)", "setting": "[4]", "value": 15, "unit": "%"}, {"measurement": "Population Membrane Permeable-Phenotype (%)", "setting": "[4]", "value": 9, "unit": "%"}, {"measurement": "Population Mitochondria Different-Phenotype (%)", "setting": "[4]", "value": 32, "unit": "%"}, {"measurement": "Population Mitotic Cells (%)", "setting": "[4]", "value": 62, "unit": "%"}, {"measurement": "Population Normal (%)", "setting": "[4]", "value": 84, "unit": "%"}, {"measurement": "Population Pyknosed Nuclei (%)", "setting": "[4]", "value": 7, "unit": "%"}, {"measurement": "Population Tubulin-Different-Phenotype (%)", "setting": "[4]", "value": 20, "unit": "%"}, {"measurement": "Total Cell Count", "setting": "[4]", "value": 603}, {"measurement": "Population Apoptotic (%)", "setting": "[5]", "value": 50, "unit": "%"}, {"measurement": "Population Fragmented Nuclei (%)", "setting": "[5]", "value": 10, "unit": "%"}, {"measurement": "Population Healthy Nuclei (%)", "setting": "[5]", "value": 80, "unit": "%"}, {"measurement": "Population Hoechst High Intensity Objects (%)", "setting": "[5]", "value": 1, "unit": "%"}, {"measurement": "Population Membrane Permeable-Phenotype (%)", "setting": "[5]", "value": 37, "unit": "%"}, {"measurement": "Population Mitochondria Different-Phenotype (%)", "setting": "[5]", "value": 15, "unit": "%"}, {"measurement": "Population Mitotic Cells (%)", "setting": "[5]", "value": 50, "unit": "%"}, {"measurement": "Population Normal (%)", "setting": "[5]", "value": 98, "unit": "%"}, {"measurement": "Population Pyknosed Nuclei (%)", "setting": "[5]", "value": 9, "unit": "%"}, {"measurement": "Population Tubulin-Different-Phenotype (%)", "setting": "[5]", "value": 33, "unit": "%"}, {"measurement": "Total Cell Count", "setting": "[5]", "value": 275}, {"measurement": "Population Apoptotic (%)", "setting": "[6]", "value": 42, "unit": "%"}, {"measurement": "Population Fragmented Nuclei (%)", "setting": "[6]", "value": 6, "unit": "%"}, {"measurement": "Population Healthy Nuclei (%)", "setting": "[6]", "value": 87, "unit": "%"}, {"measurement": "Population Hoechst High Intensity Objects (%)", "setting": "[6]", "value": 5, "unit": "%"}, {"measurement": "Population Membrane Permeable-Phenotype (%)", "setting": "[6]", "value": 19, "unit": "%"}, {"measurement": "Population Mitochondria Different-Phenotype (%)", "setting": "[6]", "value": 10, "unit": "%"}, {"measurement": "Population Mitotic Cells (%)", "setting": "[6]", "value": 57, "unit": "%"}, {"measurement": "Population Normal (%)", "setting": "[6]", "value": 94, "unit": "%"}, {"measurement": "Population Pyknosed Nuclei (%)", "setting": "[6]", "value": 6, "unit": "%"}, {"measurement": "Population Tubulin-Different-Phenotype (%)", "setting": "[6]", "value": 19, "unit": "%"}, {"measurement": "Total Cell Count", "setting": "[6]", "value": 152}, {"measurement": "Population Apoptotic (%)", "setting": "[7]", "value": 50, "unit": "%"}, {"measurement": "Population Fragmented Nuclei (%)", "setting": "[7]", "value": 3, "unit": "%"}, {"measurement": "Population Healthy Nuclei (%)", "setting": "[7]", "value": 91, "unit": "%"}, {"measurement": "Population Hoechst High Intensity Objects (%)", "setting": "[7]", "value": 2, "unit": "%"}, {"measurement": "Population Membrane Permeable-Phenotype (%)", "setting": "[7]", "value": 5, "unit": "%"}, {"measurement": "Population Mitochondria Different-Phenotype (%)", "setting": "[7]", "value": 15, "unit": "%"}, {"measurement": "Population Mitotic Cells (%)", "setting": "[7]", "value": 50, "unit": "%"}, {"measurement": "Population Normal (%)", "setting": "[7]", "value": 97, "unit": "%"}, {"measurement": "Population Pyknosed Nuclei (%)", "setting": "[7]", "value": 5, "unit": "%"}, {"measurement": "Population Tubulin-Different-Phenotype (%)", "setting": "[7]", "value": 26, "unit": "%"}, {"measurement": "Total Cell Count", "setting": "[7]", "value": 480}, {"measurement": "Population Apoptotic (%)", "setting": "[8]", "value": 30, "unit": "%"}, {"measurement": "Population Fragmented Nuclei (%)", "setting": "[8]", "value": 5, "unit": "%"}, {"measurement": "Population Healthy Nuclei (%)", "setting": "[8]", "value": 85, "unit": "%"}, {"measurement": "Population Hoechst High Intensity Objects (%)", "setting": "[8]", "value": 11, "unit": "%"}, {"measurement": "Population Membrane Permeable-Phenotype (%)", "setting": "[8]", "value": 10, "unit": "%"}, {"measurement": "Population Mitochondria Different-Phenotype (%)", "setting": "[8]", "value": 26, "unit": "%"}, {"measurement": "Population Mitotic Cells (%)", "setting": "[8]", "value": 69, "unit": "%"}, {"measurement": "Population Normal (%)", "setting": "[8]", "value": 88, "unit": "%"}, {"measurement": "Population Pyknosed Nuclei (%)", "setting": "[8]", "value": 9, "unit": "%"}, {"measurement": "Population Tubulin-Different-Phenotype (%)", "setting": "[8]", "value": 20, "unit": "%"}, {"measurement": "Total Cell Count", "setting": "[8]", "value": 644}]}
